Results from ChEMBL document CHEMBL4033799, “Stable and Long-Lasting, Novel Bicyclic Peptide Plasma Kallikrein Inhibitors for the Treatment of Diabetic Macular Edema” (J Med Chem, 2018).
pKi: −log10 of the molar value.

What was measured:
[1] = biological target: T1, Complement C1s subcomponent (Homo sapiens, UniProt P09871); experiment: Inhibition of recombinant human C-terminal 6His-tagged complement component C1s (1 to 688 residues) expressed in mouse NS0 cells using fluorogenic Z-Lys-SBzl peptide as substrate after 5 mins by fluorescence based assay
T1 sequence (P09871 whole entry): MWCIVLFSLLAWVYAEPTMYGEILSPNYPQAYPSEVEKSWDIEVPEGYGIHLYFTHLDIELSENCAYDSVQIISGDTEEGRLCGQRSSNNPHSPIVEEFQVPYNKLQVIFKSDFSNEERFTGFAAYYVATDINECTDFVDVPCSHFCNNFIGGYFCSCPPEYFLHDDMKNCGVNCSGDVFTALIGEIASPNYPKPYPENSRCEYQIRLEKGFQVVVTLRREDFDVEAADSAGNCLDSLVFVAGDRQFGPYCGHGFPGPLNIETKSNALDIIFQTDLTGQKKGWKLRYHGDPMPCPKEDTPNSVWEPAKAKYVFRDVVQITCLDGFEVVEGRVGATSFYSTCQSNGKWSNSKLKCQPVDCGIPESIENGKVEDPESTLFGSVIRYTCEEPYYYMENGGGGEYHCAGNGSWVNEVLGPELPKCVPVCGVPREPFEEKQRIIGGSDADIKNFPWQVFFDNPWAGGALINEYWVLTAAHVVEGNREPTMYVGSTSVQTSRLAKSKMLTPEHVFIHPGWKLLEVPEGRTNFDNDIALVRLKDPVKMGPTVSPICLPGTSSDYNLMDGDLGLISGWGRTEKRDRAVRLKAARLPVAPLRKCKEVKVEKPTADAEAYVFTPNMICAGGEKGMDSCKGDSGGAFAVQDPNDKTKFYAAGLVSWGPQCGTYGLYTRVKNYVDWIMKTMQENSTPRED
Outline: (§1)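 Human serine proteases were assayed with substrates and conditions set by each supplier's recommendations. Peptides were first screened at 50 μM. Where inhibition was detected, Ki was determined from activity across peptide concentrations using a tight-binding rate equation.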

Kallikrein-13 = biological target: T2, Kallikrein-13 (Homo sapiens, UniProt Q9UKR3); experiment: Inhibition of recombinant human C-terminal polyHis-tagged KLK13 (1 to 262 residues) expressed in HEK293 cells using fluorogenic Boc-VPR-AMC peptide as substrate by fluorescence based assay
T2 sequence (Q9UKR3 whole entry): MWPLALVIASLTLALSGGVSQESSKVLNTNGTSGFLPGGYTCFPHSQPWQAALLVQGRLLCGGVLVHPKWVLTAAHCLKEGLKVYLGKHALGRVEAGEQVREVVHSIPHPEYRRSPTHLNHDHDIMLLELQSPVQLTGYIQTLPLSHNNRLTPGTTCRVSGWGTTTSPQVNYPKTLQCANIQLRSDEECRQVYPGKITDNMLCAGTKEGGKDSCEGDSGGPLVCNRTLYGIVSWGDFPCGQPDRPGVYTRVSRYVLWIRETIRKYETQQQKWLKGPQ
Outline: (§2)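 Panel of human serine proteases. Substrates and assay conditions followed each supplier's recommendations. Peptides were first screened at 50 μM. Where inhibition was detectable, hydrolytic activity was measured across a range of peptide concentrations. Ki was obtained by fitting to the tight-binding inhibitor rate equation.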

Plasminogen = Plasminogen (Homo sapiens, UniProt P00747); experiment: Inhibition of recombinant human plasmin using fluorogenic D-AFK-ANSNH-iC4H9.2HBr peptide as substrate by fluorescence based assay; outline: as §2
Coagulation factor XI = Coagulation factor XI (Homo sapiens, UniProt P03951); experiment: Inhibition of human factor 11a using fluorogenic peptide as substrate by fluorescence based assay; outline: as §1
Granzyme B = Granzyme B (Homo sapiens, UniProt P10144); experiment: Inhibition of recombinant human Granzyme B (21 to 247 residues) using […] Ac-IEPD-pNA peptide as substrate […]; outline: as §2
Coagulation factor X = Coagulation factor X (Homo sapiens, UniProt P00742); experiment: Inhibition of recombinant human C-terminal 10His-tagged factor Xa (24 to 488 residues) expressed in baculovirus derived insect sf21 cells using fluorogenic Mca-RPKPVE-Nval-WRK(Dnp)-NH2 peptide as substrate by fluorescence based assay; outline: as §1
[2] = biological target: Vitamin K-dependent protein C (Homo sapiens, UniProt P04070); experiment: Inhibition of human activated protein C by fluorescence based assay; outline: as §1
Kallikrein-2 = biological target: T3, Kallikrein-2 (Homo sapiens, UniProt P20151); experiment: Inhibition of recombinant human C-terminal 10His-tagged KLK2 (1 to 261 residues) expressed in mouse NS0 cells using fluorogenic PFR-AMC peptide as substrate after 5 mins by fluorescence based assay; outline: as §1
T3 sequence (P20151 whole entry): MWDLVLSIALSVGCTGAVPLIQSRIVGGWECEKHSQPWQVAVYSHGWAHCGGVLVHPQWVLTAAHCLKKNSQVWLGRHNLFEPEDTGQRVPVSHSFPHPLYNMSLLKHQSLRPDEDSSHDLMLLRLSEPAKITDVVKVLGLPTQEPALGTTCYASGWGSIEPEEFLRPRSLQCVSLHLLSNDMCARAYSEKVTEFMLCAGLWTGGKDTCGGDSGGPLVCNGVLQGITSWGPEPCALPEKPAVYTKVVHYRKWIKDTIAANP

[3] = biological target: T4, Suppressor of tumorigenicity 14 protein (Homo sapiens, UniProt Q9Y5Y6); experiment: Inhibition of recombinant human N-terminal 6His-tagged matriptase catalytic domain (596 to 855 residues) expressed in Escherichia coli using fluorogenic Boc-QAR-AMC peptide as substrate after 5 mins by fluorescence based assay; outline: as §2
T4 sequence (Q9Y5Y6 whole entry): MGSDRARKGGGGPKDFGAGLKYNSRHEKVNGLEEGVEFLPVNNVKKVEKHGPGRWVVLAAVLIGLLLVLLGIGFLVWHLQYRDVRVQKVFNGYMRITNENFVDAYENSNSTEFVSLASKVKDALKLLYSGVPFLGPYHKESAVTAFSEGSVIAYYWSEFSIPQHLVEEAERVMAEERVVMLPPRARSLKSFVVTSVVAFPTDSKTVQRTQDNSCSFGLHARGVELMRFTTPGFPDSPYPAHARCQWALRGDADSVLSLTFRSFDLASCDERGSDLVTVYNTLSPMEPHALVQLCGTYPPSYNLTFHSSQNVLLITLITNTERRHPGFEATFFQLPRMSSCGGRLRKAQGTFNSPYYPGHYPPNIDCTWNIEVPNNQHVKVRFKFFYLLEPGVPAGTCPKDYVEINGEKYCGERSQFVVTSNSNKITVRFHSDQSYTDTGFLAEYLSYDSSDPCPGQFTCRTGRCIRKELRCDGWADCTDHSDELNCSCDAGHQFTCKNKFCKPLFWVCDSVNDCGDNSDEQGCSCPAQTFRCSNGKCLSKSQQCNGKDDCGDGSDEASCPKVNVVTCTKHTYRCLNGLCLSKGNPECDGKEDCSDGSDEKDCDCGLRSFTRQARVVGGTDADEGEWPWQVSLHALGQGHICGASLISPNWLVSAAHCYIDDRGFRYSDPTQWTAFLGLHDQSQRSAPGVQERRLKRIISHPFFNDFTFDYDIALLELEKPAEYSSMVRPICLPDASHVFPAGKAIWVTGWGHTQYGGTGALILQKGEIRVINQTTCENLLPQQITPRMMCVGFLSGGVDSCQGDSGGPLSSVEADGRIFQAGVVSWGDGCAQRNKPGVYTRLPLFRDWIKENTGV

| Compound | pKi [1] | pKi (Kallikrein-13; hek293) | pKi (Plasminogen) | pKi (Coagulation factor XI) | pKi (Granzyme B) | pKi (Coagulation factor X) | pKi [2] | pKi (Kallikrein-2) | pKi [3] | pKi (Kallikrein-13) |
| --- | --- | --- | --- | --- | --- | --- | --- | --- | --- | --- |
| CC(=O)N[C@H]1CSCc2cc3cc(c2)CSC[C@H](C(=O)N[C@@H](C)C(=O)N(C)CC(=O)N(C)CC(=O)N(C)CC(=O)N[C@H](CCCNC(=N)N)C(=O)N[C@H](CCCNC(=N)N)C(=O)O)NC(=O)[C@H](CC(C)C)NC(=O)[C@@H]2CCCN2C(=O)[C@H](C)NC(=O)[C@H](CC(=O)O)NC(=O)[C@H](Cc2c[nH]c4ccccc24)NC(=O)[C@@H]2CCCN2C(=O)[C@H](CSC3)NC(=O)[C@H](Cc2c[nH]c3ccccc23)NC(=O)[C@@H]2CCCN2C(=O)[C@H](CC(N)=O)NC(=O)[C@H](Cc2c[nH]c3ccccc23)NC(=O)[C@H]([C@@H](C)O)NC(=O)[C@H](CC(N)=O)NC1=O | < 4.30 | < 4.30 | < 4.30 | < 4.30 | < 4.30 | < 4.30 | < 4.30 | < 4.30 | 4.40 | – |
| CC[C@H](C)[C@@H]1NC(=O)[C@H](CC(=O)O)NC(=O)[C@@H]2CCCN2C(=O)[C@H](Cc2ccc(O)cc2)NC(=O)[C@H](Cc2ccc(O)cc2)NC(=O)[C@H](C(C)C)NC(=O)[C@@H]2CSCc3cc(cc(c3)CSC[C@@H](C(=O)N[C@@H](C)C(=O)N(C)CC(=O)N(C)CC(=O)N(C)CC(=O)N[C@H](CCCNC(=N)N)C(=O)N[C@H](CCCNC(=N)N)C(=O)O)NC1=O)CSC[C@H](NC(C)=O)C(=O)N[C@@H](CO)C(=O)N[C@@H](Cc1ccccc1)C(=O)N1CCC1C(=O)N[C@@H](Cc1ccc(O)cc1)C(=O)N[C@@H](CCCCNC(=N)N)C(=O)N2 (stereo not given in full) | < 4.30 | – | < 4.30 | 6.30 | < 4.30 | 4.64 | < 4.30 | 5.00 | 4.82 | 6.09 |
| CC(=O)N[C@H]1CSCc2cc3cc(c2)CSC[C@H](NC(=O)[C@H](CCCCNC(=N)N)NC(=O)[C@H](Cc2ccc(O)cc2)NC(=O)[C@@H]2CCN2C(=O)[C@H](Cc2ccccc2)NC(=O)[C@H](CO)NC1=O)C(=O)N[C@@H](C)CN[C@@H](Cc1cnc[nH]1)C(=O)N[C@@H](CCC(N)=O)C(=O)N[C@@H](CC(=O)O)C(=O)N[C@@H](CC(C)C)C(=O)N[C@H](C(=O)O)CSC3 | – | < 4.30 | < 4.30 | < 4.30 | < 4.30 | – | < 4.30 | 5.00 | 4.30 | – |
